Screening results deposited in PubChem BioAssay by The Scripps Research Institute Molecular Screening Center.
The list is not random: actives were taken first. Their share in the collection is about 2.7%.
pPAFAH FP inh = pPAFAH enzyme inhibitors, primary screen, biochemical, fluorescence polarization, human; recombinant pPAFAH, FP-rhodamine probe fluorescence polarization; inhibition, % at 3.39 µM; 330,000 tested, 1.5% active; AID 463082, 2010;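 active = inhibition above the mean inhibition across the screen plus 3 SD, cut at about 25% in these data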;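 note: inhibitors block binding of the rhodamine activity-based probe so polarization drops; 0% = enzyme with DMSO and 100% = wells lacking pPAFAH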
RBBP9 inhibitor = human RBBP9 inhibitors, primary screen, biochemical, fluorescence polarization, FP-Rh probe, HTS. 220,000 tested, 0.2% active. Serine hydrolase RBBP9 (Homo sapiens), O75884. inhibition, % at 7.94 µM. recombinant RBBP9;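 active = inhibition above the campaign mean of all tested compounds plus 3 SD, cut at about 14% in these data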;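 note: plate controls were DMSO wells with RBBP9 for no effect and wells lacking RBBP9 protein for full effect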
Target sequence (O75884 whole entry, looked up): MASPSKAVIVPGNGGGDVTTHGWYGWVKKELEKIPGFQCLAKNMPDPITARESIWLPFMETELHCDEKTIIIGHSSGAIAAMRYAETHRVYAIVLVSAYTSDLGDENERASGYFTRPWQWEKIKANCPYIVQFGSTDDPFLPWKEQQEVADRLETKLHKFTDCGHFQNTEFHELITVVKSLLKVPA
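System: RBBP9 protein / Quantity: 2.5 µM RBBP9 dispensing solution, before mixing / Also added: Serine-hydrolase probe FP-Rh, 375 nM pre-mixing / Dosing: 7.94 µM single dose, 0.794% DMSO / Timing: enzyme-compound preincubation 30 min, then probe labeling 45 min, 25 °C / Signal: FP readout at 525/598 nm / Controls: DMSO-treated enzyme wells and wells lacking RBBP9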
PAFAH1B2 inh = PAFAH1B2 enzyme inhibitors, primary screen, biochemical, fluorescence polarization, human; Platelet-activating factor acetylhydrolase IB subunit alpha2 (Homo sapiens), P68402; recombinant PAFAH1B2, FP-rhodamine activity probe; inhibition, % at 3.39 µM; 340,000 tested, 1.2% active;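 active = inhibition above the mean of all tested compounds plus 3 SD, cut at about 24% in these data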;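 note: 0% = enzyme with DMSO and 100% = wells lacking PAFAH1B2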
Target sequence (P68402 whole entry, looked up): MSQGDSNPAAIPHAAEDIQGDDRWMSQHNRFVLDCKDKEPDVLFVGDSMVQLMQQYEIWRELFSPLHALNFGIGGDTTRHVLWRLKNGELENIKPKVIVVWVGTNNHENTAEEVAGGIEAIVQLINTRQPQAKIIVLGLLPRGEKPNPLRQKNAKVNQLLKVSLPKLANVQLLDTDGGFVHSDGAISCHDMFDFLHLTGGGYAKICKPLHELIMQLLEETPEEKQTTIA
PAFAH2 inh = PAFAH2 enzyme inhibitors, primary screen, biochemical, fluorescence polarization, human | Platelet-activating factor acetylhydrolase 2, cytoplasmic (Homo sapiens), Q99487 | recombinant PAFAH2, FP-rhodamine activity probe | inhibition, % at 3.39 µM | 340,000 tested, 0.99% active | AID 492956, 2010;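 active = inhibition above the mean over all tested compounds plus 3 SD, cut at about 30% in these data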;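 note: inhibitors block probe labeling of enzyme so polarization drops; 0% = enzyme with DMSO and 100% = wells lacking PAFAH2 protein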
PAFAH1B3 inh = PAFAH1B3 enzyme inhibitors, primary screen, biochemical, fluorescence polarization, human; inhibition, % at 3.39 µM; 340,000 tested, 0.28% active; AID 492972, 2010; recombinant PAFAH1B3, FP-rhodamine probe;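 active = inhibition above the screen-wide average of all tested compounds plus 3 SD, cut at about 25% in these data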;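 note: 0% = enzyme with DMSO only and 100% = wells lacking PAFAH1B3 protein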
Active calls of the source: *.

Results for CCCc1cc(=O)oc2cc(C)cc(OCC(=O)N[C@@H](CSCc3ccccc3)C(=O)O)c12 ?
pPAFAH FP inh: 17; PAFAH1B2 inh: 2; PAFAH2 inh: 5; PAFAH1B3 inh: -3

Results for COC(=O)C(=C/C=C/N1CCOCC1)C(=O)OC ?
pPAFAH FP inh: 25*; RBBP9 inhibitor: -1

Results for CC(=O)OCC1OC(COC(C)=O)(c2ccc(C)cc2)C(OC(C)=O)C1OC(C)=O (stereo unspecified) ?
PAFAH1B2 inh: 3; PAFAH2 inh: 3; PAFAH1B3 inh: 6

How did O=C(OC1CCN(c2ccc([N+](=O)[O-])cc2)CC1)c1ccccc1 do in these assays?
pPAFAH FP inh: 3; RBBP9 inhibitor: -7; PAFAH1B2 inh: 4; PAFAH2 inh: -1; PAFAH1B3 inh: -6

What do the screens show for `CC1CCN(S(=O)(=O)c2ccc(NC(=O)[C@@H]3CCCN3C(=O)c3cccs3)cc2)CC1`?
pPAFAH FP inh: 25*; PAFAH1B2 inh: 37*; PAFAH2 inh: 1; PAFAH1B3 inh: -6

How did CC(=O)Nc1ccc2c(c1)nc(C)n2-c1ccccc1 do in these assays?
pPAFAH FP inh: 2; PAFAH1B2 inh: 4; PAFAH2 inh: -4; PAFAH1B3 inh: 6

What do the screens show for `Cc1cc(SCC2=NNC(=O)C2)c(Cl)cc1Cl`?
pPAFAH FP inh: 28*; RBBP9 inhibitor: -14; PAFAH1B2 inh: 4; PAFAH2 inh: -7; PAFAH1B3 inh: 10

Results for O=C(O)C1(c2ccccc2)CCN(S(=O)(=O)c2ccccc2)CC1 ?
pPAFAH FP inh: 5; PAFAH1B2 inh: 16; PAFAH2 inh: -2; PAFAH1B3 inh: 6

What do the screens show for `CC1(C)CC(NC(=O)c2cccc(S(=O)(=O)Nc3cccc(Cl)c3)c2)CC(C)(C)N1`?
pPAFAH FP inh: 27*; PAFAH1B2 inh: -2; PAFAH2 inh: -4; PAFAH1B3 inh: 8

Results for O=C1N(c2ccccc2)C(c2ccccc2)C12CCCCC2 (stereo unspecified) ?
pPAFAH FP inh: 0; PAFAH1B2 inh: 32*; PAFAH2 inh: 0; PAFAH1B3 inh: 10

How did CC(C)COc1ccc(N)cc1OCC(C)C do in these assays?
pPAFAH FP inh: 6; RBBP9 inhibitor: -3; PAFAH1B2 inh: -2; PAFAH2 inh: 6; PAFAH1B3 inh: 7

What do the screens show for `Cc1occc1C(=O)O/N=C(\N)c1ccc(Cl)cc1`?
pPAFAH FP inh: 0; RBBP9 inhibitor: -5; PAFAH1B2 inh: 34*; PAFAH2 inh: 2; PAFAH1B3 inh: 1

What do the screens show for `CCCCN(C)CCCN1C(=O)C2C(C(=O)Nc3cccc(OC)c3)C3C=CC2(O3)C1C(=O)NC1CCCCC1C` (stereo unspecified)?
pPAFAH FP inh: -2; PAFAH1B2 inh: 4; PAFAH2 inh: 3; PAFAH1B3 inh: -1

How did O=[N+]([O-])c1ccc(-c2nc(Nc3ccc(O)cc3)c3ccccc3n2)cc1 do in these assays?
PAFAH1B2 inh: 6; PAFAH2 inh: 7; PAFAH1B3 inh: 18

Results for COc1ccc(Cl)cc1NS(=O)(=O)c1ccc(S(=O)(=O)N2CCCC2)cc1 ?
pPAFAH FP inh: 2; RBBP9 inhibitor: -9; PAFAH1B2 inh: 25*; PAFAH2 inh: -7; PAFAH1B3 inh: 2

What do the screens show for `C=CCC[C@H](Cc1ccc(F)cc1)C(=O)OC[C@H](Cc1c[nH]c2ccccc12)NC(=O)[C@@H](CC=C)CC(=O)NCCO`?
pPAFAH FP inh: 27*; PAFAH1B2 inh: 2; PAFAH2 inh: 9; PAFAH1B3 inh: 10

How did Cc1ccc(S(=O)(=O)N2CCN(C(C)C(=O)NCC(C)c3ccccc3)CC2)cc1 (stereo unspecified) do in these assays?
pPAFAH FP inh: -4; PAFAH1B2 inh: 29*; PAFAH2 inh: -3; PAFAH1B3 inh: 1

Results for O=C(COC(=O)/C=C/c1ccc(C(F)(F)F)cc1)NCCC1=CCCCC1 ?
pPAFAH FP inh: 7; PAFAH1B2 inh: 1; PAFAH2 inh: 7; PAFAH1B3 inh: -6

How did O=C(CN1CCN(S(=O)(=O)c2ccc(Br)s2)CC1)NC1CCCCC1 do in these assays?
PAFAH1B2 inh: 30*; PAFAH2 inh: 13; PAFAH1B3 inh: 8
